Source: publication PMC7825188 (CPT: Pharmacometrics & Systems Pharmacology, 2020)
Where two headings read alike, the source gives them in different places.

Assays:
[1] = Study MBCT102: safety and tolerability; assay type: in vivo, human
Outline: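 AEs and SAEs were recorded from check-in on day −1 until the post-study physical examination (day 15). TEAEs were AEs that were new after treatment or worsened in intensity or frequency. Intensity was graded mild, moderate or severe.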

[2] = molecular target: P‐glycoprotein (P‐gp) (Homo sapiens, UniProt P08183); experiment: P-gp substrate status of acumapimod; assay type: in vitro ADME
[3] = assay type: in vivo, human; conditions: MBCT102
Outline: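 Healthy men (18–65 y, BMI 18–30, nonsmokers) completed two periods ≥14 days apart. Period 1 was a single oral 14 mg dose (2 × 7 mg capsules). In period 2, azithromycin 500 mg was given daily on days −1 to 2, with acumapimod on day 1. Plasma (K2EDTA) was sampled predose to 168 h, plus 336 h in period 2, and assayed by LC-MS/MS (1.0–1,000 ng/mL). Noncompartmental Cmax and AUCs were ln-transformed and analysed by ANOVA, giving GMR with 90% CI.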

[4] = molecular target: CYP3A4 (Homo sapiens, UniProt P08684); experiment: In vitro CYP phenotyping of acumapimod; assay type: in vitro ADME; conditions: both models; based on in vitro phenotyping data
[5] = assay type: in vivo, human; conditions: MBCT103
Outline: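 Healthy men received period 1 as in the azithromycin study (single 14 mg oral dose). In period 2, itraconazole oral solution 200 mg was given once daily on days 1–14, with a single acumapimod dose on day 7, 2 h post-itraconazole. Washout was ≥16 days. Plasma was sampled predose to 192 h and assayed by LC-MS/MS. Noncompartmental Cmax and AUCs were ln-transformed and analysed by ANOVA, giving GMR with 90% CI.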

[6] = Human mass balance study; assay type: in vivo; conditions: assigned to biliary clearance (Model 1) or unabsorbed drug (Model 2)
[7] = Study MBCT103: safety and tolerability; assay type: in vivo, human
Outline: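 AEs and SAEs were recorded from check-in on day −1 until a follow-up call 14 days after the last acumapimod dose. TEAEs were AEs that were new after treatment or worsened in intensity or frequency. Intensity was graded mild, moderate or severe. The safety set comprised all subjects receiving ≥1 acumapimod dose.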

[8] = acumapimod + azithromycin relative to acumapimod alone
[9] = azithromycin, upper 90% CI of GMR
[10] = with azithromycin vs. acumapimod alone
[11] = acumapimod + itraconazole vs. acumapimod alone
[12] = itraconazole, upper 90% CI of GMR
[13] = with itraconazole relative to acumapimod alone

Chain of CYP3A4 (P08684 whole entry): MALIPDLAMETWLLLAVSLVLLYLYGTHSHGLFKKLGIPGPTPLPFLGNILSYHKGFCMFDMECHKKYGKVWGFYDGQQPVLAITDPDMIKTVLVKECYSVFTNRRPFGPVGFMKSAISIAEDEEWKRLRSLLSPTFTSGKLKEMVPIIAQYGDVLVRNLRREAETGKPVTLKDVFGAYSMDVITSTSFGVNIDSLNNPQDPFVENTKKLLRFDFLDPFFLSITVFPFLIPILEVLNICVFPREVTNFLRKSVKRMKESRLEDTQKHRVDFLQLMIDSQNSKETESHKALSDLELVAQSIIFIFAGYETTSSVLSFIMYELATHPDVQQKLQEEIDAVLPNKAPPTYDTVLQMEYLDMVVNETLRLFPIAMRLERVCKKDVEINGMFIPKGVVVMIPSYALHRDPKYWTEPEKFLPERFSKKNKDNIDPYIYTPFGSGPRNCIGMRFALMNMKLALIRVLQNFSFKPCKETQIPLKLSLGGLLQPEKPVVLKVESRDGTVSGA
Chain of P‐glycoprotein (P‐gp) (P08183 whole entry): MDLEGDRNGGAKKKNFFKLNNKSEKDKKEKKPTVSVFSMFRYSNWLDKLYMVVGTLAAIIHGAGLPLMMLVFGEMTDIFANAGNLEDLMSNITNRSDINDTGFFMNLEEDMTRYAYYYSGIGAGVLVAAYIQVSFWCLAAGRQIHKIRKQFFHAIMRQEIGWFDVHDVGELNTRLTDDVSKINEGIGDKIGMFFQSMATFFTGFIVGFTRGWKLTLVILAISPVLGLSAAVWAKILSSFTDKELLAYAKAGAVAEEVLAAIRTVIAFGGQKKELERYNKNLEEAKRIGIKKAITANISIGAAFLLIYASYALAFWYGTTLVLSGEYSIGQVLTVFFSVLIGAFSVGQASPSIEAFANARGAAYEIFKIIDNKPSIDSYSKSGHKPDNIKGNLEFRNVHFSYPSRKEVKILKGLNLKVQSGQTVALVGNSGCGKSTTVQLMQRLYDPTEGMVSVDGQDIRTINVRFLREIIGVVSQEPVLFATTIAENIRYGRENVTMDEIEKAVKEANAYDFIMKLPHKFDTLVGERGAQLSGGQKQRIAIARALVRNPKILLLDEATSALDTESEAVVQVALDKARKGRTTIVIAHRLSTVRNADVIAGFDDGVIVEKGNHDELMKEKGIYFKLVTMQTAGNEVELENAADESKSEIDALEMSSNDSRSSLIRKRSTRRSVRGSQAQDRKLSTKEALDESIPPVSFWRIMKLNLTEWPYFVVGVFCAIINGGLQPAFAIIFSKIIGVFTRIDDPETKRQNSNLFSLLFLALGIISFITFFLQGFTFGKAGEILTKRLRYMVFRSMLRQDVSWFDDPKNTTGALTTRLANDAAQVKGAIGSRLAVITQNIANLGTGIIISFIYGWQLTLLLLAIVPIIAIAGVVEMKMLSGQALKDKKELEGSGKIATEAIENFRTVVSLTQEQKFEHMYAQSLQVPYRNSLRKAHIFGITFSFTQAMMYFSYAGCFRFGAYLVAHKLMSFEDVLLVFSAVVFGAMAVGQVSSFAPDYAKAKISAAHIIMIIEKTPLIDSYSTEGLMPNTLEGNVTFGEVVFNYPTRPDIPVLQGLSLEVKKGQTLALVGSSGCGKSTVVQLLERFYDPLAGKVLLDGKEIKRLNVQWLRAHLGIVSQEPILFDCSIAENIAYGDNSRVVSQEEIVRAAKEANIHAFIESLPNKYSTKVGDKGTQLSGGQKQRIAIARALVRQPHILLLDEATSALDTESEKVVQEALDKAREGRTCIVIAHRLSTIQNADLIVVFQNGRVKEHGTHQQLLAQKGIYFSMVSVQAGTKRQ

With `Cc1ccc(C(=O)NC2CC2)cc1-n1ncc(C(=O)c2cccc(C#N)c2)c1N` [acumapimod] as the molecule, how does the SAEs or deaths [1] read?
Its SAEs or deaths is “No SAEs or deaths were reported”.

And the “safety laboratory, vital signs, electrocardiogram, physical examination” value [1]?
The value was “No clinically relevant findings”.

And the “subjects reporting TEAEs” value ([1]; 8 of 16 subjects, both periods)?
The value was 50%.

What about the “number of TEAEs, overall” value ([1]; 16 subjects, both periods) of the same molecule?
The value was “Fifteen”.

What about the “number of TEAEs” value ([1]; acumapimod alone (period 1)) of the same molecule?
The value was 7.

What about the “number of TEAEs” value ([1]; acumapimod with azithromycin (period 2)) of the same molecule?
Its value is 8.

And the “intensity of TEAEs” value ([1]; all TEAEs)?
The value was “mild or moderate”.

And the “TEAE considered likely related to acumapimod” value ([1]; one TEAE, first exposure (acumapimod alone))?
The value was “acneiform rash”.

What about the P-gp substrate status [2] of the same molecule?
The P-gp substrate status was “substrate of P‐glycoprotein (P‐gp)”.

What about the “AUC0–t ratio (adjusted GMR)” value [3, 8] of the same molecule?
The value was 105.65%.

What about the “AUC0–∞ ratio (adjusted GMR)” value [3, 8] of the same molecule?
The value was 104.32%.

What about the “Cmax ratio (adjusted GMR)” value [3, 8] of the same molecule?
Its value is 106.34%.

And the “upper limit of the interaction, AUC0–t” value [3, 9]?
The value was 112%.

And the “upper limit of the interaction, AUC0–∞” value [3, 9]?
The value was 110%.

And the “upper limit of the interaction, Cmax” value [3, 9]?
Its value is 115%.

What about the “increase of geometric mean AUC0–∞” value [3, 10] of the same molecule?
The value was 4.3%.

What about the “increase of geometric mean Cmax” value [3, 10] of the same molecule?
The value was 6.3%.

What about the “share of CYP‐mediated metabolism assigned to CYP3A4” value [4] of the same molecule?
The value was 97.8%.

What about the “AUC0–t ratio (adjusted GMR)” value [5, 11] of the same molecule?
The value was 110.09%.

What about the “AUC0–∞ ratio (adjusted GMR)” value [5, 11] of the same molecule?
Its value is 110.22%.

What about the “Cmax ratio (adjusted GMR)” value [5, 11] of the same molecule?
Its value is 99.44%.

What about the “upper limit of interaction, AUC0–t” value [5, 12] of the same molecule?
The value was 120%.

And the “upper limit of interaction, AUC0–∞” value [5, 12]?
The value was 120%.

What about the “upper limit of interaction, Cmax” value [5, 12] of the same molecule?
The value was 109%.

And the “change in Cmax” value [5, 13]?
The value was “no change”.

And the “increase of geometric mean AUC0–t” value [5, 13]?
The value was 10%.

What about the “increase of geometric mean AUC0–∞” value [5, 13] of the same molecule?
Its value is 10%.

And the “dose recovered in the feces” value [6]?
Its value is 33.9%.

What about the “deaths, SAEs, severe TEAEs” value [7] of the same molecule?
The value was “No deaths, SAEs, or severe TEAEs were reported”.

And the “treatment-related TEAEs” value [7]?
Its value is “No TEAEs were judged to be treatment related”.

What about the “vital signs, electrocardiogram, laboratory parameters” value [7] of the same molecule?
Its value is “No safety concerns were raised”.

And the “subjects reporting TEAEs” value ([7]; 6 of 16 subjects, both periods)?
Its value is 37.5%.

And the “number of TEAEs, overall” value ([7]; 16 subjects, both periods)?
Its value is 10.

What about the “number of TEAEs” value ([7]; acumapimod and itraconazole (period 2)) of the same molecule?
The value was 8.

And the “liver function tests and central nervous system AEs” value ([7]; co‐administration of acumapimod and itraconazole)?
The value was “no clinically meaningful changes”.
